According to ChEMBL document CHEMBL1154122, “A comprehensive study of Sansalvamide A derivatives: The structure-activity relationships of 78 derivatives in two pancreatic cancer cell lines” (2009):
Square brackets hold non-standard residues; d marks the D form. Peptide text beside a SMILES is read from it. * marks the point of attachment. dNMeF = CN[C@H](Cc1ccccc1)C(=O)O; NMeL = CN[C@@H](CC(C)C)C(=O)O; dNMeL = CN[C@H](CC(C)C)C(=O)O; Cbz = O=C(OCc1ccccc1)*

Tests used:
BXPC-3 = test: Cytotoxicity against human BxPC3 cells after 56 hrs by [3H]thymidine uptake assay; format: functional
Outline: (§1)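 Cells seeded at 2000–2500/well in DMEM with L-glutamine, 10% FBS and 1% penicillin-streptomycin. […] After 56 h, 3H-thymidine was added for 16 h more (72 h total), then cells were harvested and counted (CPM). Inhibition = 1 − CPM treated/DMSO; IC50 taken from curves, mean and SEM.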

[1] = Cytotoxicity against human PL45 cells after 56 hrs by [3H]thymidine uptake assay; format: functional; outline: as §1

## CC(C)C[C@@H]1NC(=O)[C@H](Cc2ccccc2)NC(=O)[C@H](CC(C)C)NC(=O)[C@H](C(C)C)NC(=O)[C@H](CC(C)C)NC1=O
BXPC-3
  growth inhibition (GI): 42%
[1]
  growth inhibition (GI): 25%

## CC(C)C[C@@H]1NC(=O)[C@H](Cc2ccccc2)NC(=O)[C@H](CC(C)C)NC(=O)[C@H](C(C)C)N(C)C(=O)[C@H](CC(C)C)NC1=O
BXPC-3
  growth inhibition (GI): 28%
[1]
  growth inhibition (GI): 20%

## CC(C)C[C@@H]1NC(=O)[C@H](Cc2ccccc2)NC(=O)[C@@H](CC(C)C)NC(=O)[C@@H](C(C)C)NC(=O)[C@H](CC(C)C)NC1=O
BXPC-3
  growth inhibition (GI): 33%
[1]
  growth inhibition (GI): 41%

## CC(C)C[C@@H]1NC(=O)[C@H](CC(C)C)NC(=O)[C@@H](Cc2ccccc2)NC(=O)[C@@H](CC(C)C)NC(=O)[C@@H](C(C)C)NC1=O
BXPC-3
  growth inhibition (GI): 42%
[1]
  growth inhibition (GI): 44%

## CC(C)C[C@@H]1NC(=O)[C@H](CC(C)C)N(C)C(=O)[C@H](Cc2ccccc2)NC(=O)[C@H](CC(C)C)N(C)C(=O)[C@H](C(C)C)NC1=O
BXPC-3
  growth inhibition (GI): 9%
[1]
  growth inhibition (GI): 38%

## CC(C)C[C@@H]1NC(=O)[C@H](C(C)C)NC(=O)[C@H](CC(C)C)NC(=O)[C@H](CC(C)C)N(C)C(=O)[C@H](Cc2ccccc2)NC1=O
BXPC-3
  growth inhibition (GI): 47%
[1]
  growth inhibition (GI): 44%

## CC(C)C[C@@H]1NC(=O)[C@H](Cc2ccccc2)NC(=O)[C@@H](Cc2ccccc2)N(C)C(=O)[C@H](C(C)C)NC(=O)[C@H](CC(C)C)NC1=O
BXPC-3
  growth inhibition (GI): 35%
[1]
  growth inhibition (GI): 51%

## CC(C)C[C@@H]1NC(=O)[C@H](Cc2ccccc2)NC(=O)[C@@H](Cc2ccccc2)NC(=O)[C@H](C(C)C)NC(=O)[C@H](CC(C)C)NC1=O
BXPC-3
  growth inhibition (GI): 55%
[1]
  growth inhibition (GI): 39%

## CC(C)C[C@@H]1NC(=O)[C@H](Cc2ccccc2)NC(=O)[C@H](CC(C)C)NC(=O)[C@@H](C(C)C)NC(=O)[C@H](CC(C)C)NC1=O
BXPC-3
  growth inhibition (GI): 22%
[1]
  growth inhibition (GI): 45%

## CC(C)C[C@@H]1NC(=O)[C@H](C(C)C)NC(=O)[C@H](CC(C)C)NC(=O)[C@@H](CC(C)C)N(C)C(=O)[C@H](Cc2ccccc2)NC1=O
BXPC-3
  growth inhibition (GI): 43%
[1]
  growth inhibition (GI): 49%

## CC(C)C[C@@H]1NC(=O)[C@H](CC(C)C)NC(=O)[C@@H](Cc2ccccc2)NC(=O)[C@H](CC(C)C)NC(=O)[C@H](C(C)C)NC1=O
BXPC-3
  growth inhibition (GI): 55%
[1]
  growth inhibition (GI): 22%

## CC(C)C[C@@H]1NC(=O)[C@H](C(C)C)NC(=O)[C@H](CC(C)C)NC(=O)[C@@H](CC(C)C)NC(=O)[C@H](Cc2ccccc2)NC1=O
BXPC-3
  growth inhibition (GI): 29%
[1]
  growth inhibition (GI): 29%

## CC(C)C[C@@H]1NC(=O)[C@H](Cc2ccccc2)NC(=O)[C@@H](CC(C)C)NC(=O)[C@H](C(C)C)NC(=O)[C@H](CC(C)C)NC1=O
BXPC-3
  growth inhibition (GI): 34%
[1]
  growth inhibition (GI): 41%

## CC(C)C[C@@H]1NC(=O)[C@@H](CC(C)C)NC(=O)[C@H](Cc2ccccc2)NC(=O)[C@H](CC(C)C)NC(=O)[C@@H](C(C)C)NC1=O
BXPC-3
  growth inhibition (GI): 30%
[1]
  growth inhibition (GI): 32%

## CC(C)C[C@H]1NC(=O)[C@@H](Cc2ccccc2)NC(=O)[C@@H](CC(C)C)NC(=O)[C@@H](C(C)C)NC(=O)[C@@H](CC(C)C)NC1=O
BXPC-3
  growth inhibition (GI): 30%
[1]
  growth inhibition (GI): 17%

## CC(C)C[C@@H]1C(=O)N[C@H](CC(C)C)C(=O)N[C@H](C(C)C)C(=O)N[C@H](CC(C)C)C(=O)N[C@H](Cc2ccccc2)C(=O)N1C
BXPC-3
  growth inhibition (GI): 33%
[1]
  growth inhibition (GI): 43%

## CC(C)C[C@H]1NC(=O)[C@@H](Cc2ccccc2)NC(=O)[C@@H](CC(C)C)NC(=O)[C@@H](C(C)C)N(C)C(=O)[C@@H](CC(C)C)NC1=O
BXPC-3
  growth inhibition (GI): 31%
[1]
  growth inhibition (GI): 6%

## CC(C)C[C@@H]1NC(=O)[C@H](Cc2ccccc2)NC(=O)[C@H](CC(C)C)NC(=O)[C@H](C(C)C)NC(=O)[C@@H](CC(C)C)NC1=O
BXPC-3
  growth inhibition (GI): 0%
[1]
  growth inhibition (GI): 0%

## CC(C)C[C@@H]1NC(=O)[C@H](C(C)C)NC(=O)[C@@H](CC(C)C)NC(=O)[C@@H](CC(C)C)NC(=O)[C@H](Cc2ccccc2)NC1=O
BXPC-3
  growth inhibition (GI): 0%
[1]
  growth inhibition (GI): 14%

## CC(C)C[C@@H]1NC(=O)[C@@H](C(C)C)N(C)C(=O)[C@H](CC(C)C)NC(=O)[C@@H](CC(C)C)NC(=O)[C@H](Cc2ccccc2)NC1=O
BXPC-3
  growth inhibition (GI): 35%
[1]
  growth inhibition (GI): 21%

## CC(C)C[C@@H]1NC(=O)[C@H](Cc2ccccc2)NC(=O)[C@H](CC(C)C)NC(=O)[C@@H](C(C)C)N(C)C(=O)[C@H](CC(C)C)NC1=O
BXPC-3
  growth inhibition (GI): 34%
[1]
  growth inhibition (GI): 29%

## CC(C)C[C@@H]1NC(=O)[C@H](C(C)C)N(C)C(=O)[C@H](CC(C)C)NC(=O)[C@@H](Cc2ccccc2)NC(=O)[C@H](Cc2ccccc2)NC1=O
BXPC-3
  growth inhibition (GI): 3%
[1]
  growth inhibition (GI): 21%

## CC(C)C[C@@H]1NC(=O)[C@@H](CC(C)C)N(C)C(=O)[C@H](Cc2ccccc2)NC(=O)[C@H](CC(C)C)NC(=O)[C@@H](C(C)C)NC1=O
BXPC-3
  growth inhibition (GI): 38%
[1]
  growth inhibition (GI): 26%

## CC(C)C[C@@H]1NC(=O)[C@H](C(C)C)N(C)C(=O)[C@@H](CC(C)C)NC(=O)[C@@H](Cc2ccccc2)NC(=O)[C@@H](Cc2ccccc2)NC1=O
BXPC-3
  growth inhibition (GI): 6%
[1]
  growth inhibition (GI): 15%

## CC(C)[C@@H]1NC(=O)[C@H](CC2CCCCC2)NC(=O)[C@H](COCc2ccccc2)NC(=O)[C@H](Cc2ccccc2)NC(=O)[C@@H](Cc2ccccc2)N(C)C1=O
BXPC-3
  growth inhibition (GI): 44%
[1]
  growth inhibition (GI): 40%

## CC(C)C[C@@H]1NC(=O)[C@H](Cc2ccccc2)NC(=O)[C@@H](Cc2ccccc2)N(C)C(=O)[C@@H](C(C)C)NC(=O)[C@H](CC(C)C)NC1=O
BXPC-3
  growth inhibition (GI): 4%
[1]
  growth inhibition (GI): 55%

## CC(C)C[C@@H]1NC(=O)[C@H](CC(C)C)NC(=O)[C@@H](Cc2ccccc2)NC(=O)[C@H](CC(C)C)NC(=O)[C@@H](C(C)C)NC1=O
BXPC-3
  growth inhibition (GI): 7%
[1]
  growth inhibition (GI): 41%

## CC(C)C[C@@H]1NC(=O)[C@@H](Cc2ccccc2)NC(=O)[C@H](CC(C)C)NC(=O)[C@@H](C(C)C)N(C)C(=O)[C@H](CC(C)C)NC1=O
BXPC-3
  growth inhibition (GI): 31%
[1]
  growth inhibition (GI): 36%

## CC(C)C[C@@H]1NC(=O)[C@H](Cc2ccccc2)NC(=O)[C@H](CC(C)C)NC(=O)[C@@H](C(C)C)NC(=O)[C@@H](CC(C)C)NC1=O
BXPC-3
  growth inhibition (GI): 12%
[1]
  growth inhibition (GI): 14%

## CC(C)C[C@@H]1NC(=O)[C@H](Cc2ccccc2)NC(=O)[C@@H](Cc2ccccc2)N(C)C(=O)[C@H](C(C)C)NC(=O)[C@H](CC2CCCCC2)NC1=O
BXPC-3
  growth inhibition (GI): 21%
[1]
  growth inhibition (GI): 44%

## CC(C)C[C@@H]1C(=O)N[C@H](CC(C)C)C(=O)N[C@H](C(C)C)C(=O)N(C)[C@H](CC(C)C)C(=O)N[C@H](Cc2ccccc2)C(=O)N1C
BXPC-3
  growth inhibition (GI): 33%
[1]
  growth inhibition (GI): 6%

## CC(C)C[C@@H]1NC(=O)[C@H](C(C)C)N(C)C(=O)[C@@H](CCCCNC(=O)OCc2ccccc2)NC(=O)[C@@H](Cc2ccccc2)NC(=O)[C@H](Cc2ccccc2)NC1=O
BXPC-3
  growth inhibition (GI): 55%
[1]
  growth inhibition (GI): 65%

## CC(C)C[C@@H]1NC(=O)[C@H](C(C)C)N(C)C(=O)[C@@H](CCCCN)NC(=O)[C@@H](Cc2ccccc2)NC(=O)[C@H](Cc2ccccc2)NC1=O
BXPC-3
  growth inhibition (GI): 8%
[1]
  growth inhibition (GI): 5%

## CC(C)[C@H]1NC(=O)[C@H](CC2CCCCC2)NC(=O)[C@H](COCc2ccccc2)NC(=O)[C@H](Cc2ccccc2)NC(=O)[C@@H](Cc2ccccc2)N(C)C1=O
BXPC-3
  growth inhibition (GI): 80%
[1]
  growth inhibition (GI): 70%

## CC(C)C[C@@H]1NC(=O)[C@H](COCc2ccccc2)NC(=O)[C@@H](Cc2ccccc2)NC(=O)[C@@H](CC(C)C)NC(=O)[C@@H](C(C)C)NC1=O
BXPC-3
  growth inhibition (GI): 43%
[1]
  growth inhibition (GI): 30%

## CC(C)C[C@@H]1NC(=O)[C@H](C)NC(=O)[C@H](CC(C)C)NC(=O)[C@H](CC(C)C)NC(=O)[C@H](Cc2ccccc2)NC1=O (cyclo(ALFLL))
BXPC-3
  growth inhibition (GI): 20%
[1]
  growth inhibition (GI): 18%

## CC(C)C[C@@H]1NC(=O)[C@H](Cc2ccccc2)NC(=O)[C@H](CC(C)C)NC(=O)[C@H](C(C)C)NC(=O)[C@H](CCCCNC(=O)OCc2ccccc2)NC1=O (cyclo(FLK(Cbz)VL))
BXPC-3
  growth inhibition (GI): 8%
[1]
  growth inhibition (GI): 0%

## CC(C)C[C@@H]1NC(=O)[C@H](Cc2ccccc2)NC(=O)[C@@H](Cc2ccccc2)N(C)C(=O)[C@H](C(C)C)NC(=O)[C@H](CCCCNC(=O)OCc2ccccc2)NC1=O (cyclo(FLK(Cbz)V[dNMeF]))
BXPC-3
  growth inhibition (GI): 0%
[1]
  growth inhibition (GI): 44%

## CC(C)C[C@@H]1NC(=O)[C@H](Cc2ccccc2)NC(=O)[C@H](CC(C)C)NC(=O)[C@@H](C(C)C)NC(=O)[C@H](CCCCNC(=O)OCc2ccccc2)NC1=O (cyclo(FLK(Cbz)[dV]L))
BXPC-3
  growth inhibition (GI): 29%
[1]
  growth inhibition (GI): 0%

## CC(C)C[C@@H]1NC(=O)[C@H](Cc2ccccc2)NC(=O)[C@H](CC(C)C)NC(=O)[C@H](C(C)C)NC(=O)[C@H](CCCCN)NC1=O (cyclo(FLKVL))
BXPC-3
  growth inhibition (GI): 8%
[1]
  growth inhibition (GI): 0%

## CC(C)C[C@@H]1NC(=O)[C@H](Cc2ccccc2)NC(=O)[C@@H](Cc2ccccc2)N(C)C(=O)[C@H](C(C)C)NC(=O)[C@H](CCCCN)NC1=O (cyclo(FLKV[dNMeF]))
BXPC-3
  growth inhibition (GI): 30%
[1]
  growth inhibition (GI): 26%

## CC(C)C[C@@H]1NC(=O)[C@H](Cc2ccccc2)NC(=O)[C@H](CC(C)C)NC(=O)[C@@H](C(C)C)NC(=O)[C@H](CCCCN)NC1=O (cyclo(FLK[dV]L))
BXPC-3
  growth inhibition (GI): 24%
[1]
  growth inhibition (GI): 23%

## CC(C)C[C@@H]1NC(=O)[C@H](Cc2ccccc2)NC(=O)[C@H](CC(C)C)N(C)C(=O)[C@H](C(C)C)NC(=O)[C@H](CC(C)C)NC1=O (cyclo(FLLV[NMeL]))
BXPC-3
  growth inhibition (GI): 0%
[1]
  growth inhibition (GI): 0%

## CC(C)C[C@@H]1NC(=O)[C@H](Cc2ccccc2)NC(=O)[C@@H](CC(C)C)N(C)C(=O)[C@H](C(C)C)NC(=O)[C@H](CC(C)C)NC1=O (cyclo(FLLV[dNMeL]))
BXPC-3
  growth inhibition (GI): 2%
[1]
  growth inhibition (GI): 5%
